Screens (PubChem)
LEDGF integ inh: blockers of LEDGF/p75-dependent integrase strand transfer – biochemical, TR-FRET, high throughput, primary screen; HIV-1 integrase (with human LEDGF/p75); TR-FRET IN-LEDGF/p75 DNA integration, Eu/Cy5; inhibition, % at 3.7 µM; 0.64% of 370,000 active;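 active means inhibition above the screen-wide mean plus 3 SD, cut at about 13% in these data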;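 further: signal is the Cy5 over europium emission ratio at 671 and 618 nm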
MBD2 inh: inhibitors of MBD2 binding to methylated DNA, primary screen, biochemical, TR-FRET, DNA-binding domain, human. Methyl-CpG-binding domain protein 2 (Homo sapiens), Q9UBB5. MBD2 binding to methylated oligonucleotide. inhibition, % at 4.4 µM. 0.31% of 370,000 active. AID 686964, 2013; in the data active means inhibition above about 13%
UHRF1 MBD2 ctr: UHRF1 methylated DNA binding inhibitors, primary screen, counter-screen for MBD2 inhibitor project, biochemical, TR-FRET, human UHRF1, single concentration | inhibition, % at 4.4 µM | E3 ubiquitin-protein ligase UHRF1 (Homo sapiens), Q96T88 | AID 687016, 2013 | 0.75% of 370,000 active | UHRF1 binding to methylated oligo; in the data active means inhibition above about 21%;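 further: UHRF1 SRA domain binding a hemimethylated CpG hairpin DNA probe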
TDP2 inh: human TDP2 enzyme inhibitors, primary screen, biochemical, epi absorbance, recombinant enzyme; Tyrosyl-DNA phosphodiesterase 2 (Homo sapiens), O95551; T5PNP hydrolysis, p-nitrophenol absorbance 415 nm; inhibition, % at 12.8 µM; 0.34% of 370,000 active; AID 720702, 2013;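 active means inhibition above the mean of all tested compounds plus 3 SD, set per campaign, cut at about 25% in these data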
Target sequence (O95551 whole entry, looked up): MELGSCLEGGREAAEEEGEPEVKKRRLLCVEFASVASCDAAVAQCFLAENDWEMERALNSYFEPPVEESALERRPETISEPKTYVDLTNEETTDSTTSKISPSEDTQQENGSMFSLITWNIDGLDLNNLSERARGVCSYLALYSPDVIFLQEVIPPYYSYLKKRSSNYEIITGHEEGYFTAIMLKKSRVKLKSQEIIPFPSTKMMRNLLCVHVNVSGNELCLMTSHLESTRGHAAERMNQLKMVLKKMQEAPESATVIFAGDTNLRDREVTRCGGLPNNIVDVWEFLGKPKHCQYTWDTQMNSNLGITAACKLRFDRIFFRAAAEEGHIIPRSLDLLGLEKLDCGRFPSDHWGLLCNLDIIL
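Test system: Human TDP2 enzyme | Reagent: 5 mM T5PNP | Compound dosing: 12.8 µM single point, 1% DMSO | Incubation: Enzyme reaction with compound for 2 h at 37 °C | Technique: p-Nitrophenol epi absorbance | Read-out: % inhibition relative to enzyme-containing and enzyme-free wells | Benchmarks: High control without enzyme, low control DMSO plus TDP2 | Replicates: Singlicate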
IN multimer act: HIV-1 IN multimer formation enhancers, counter-screen for LEDGF/p75 integration inhibitor project, biochemical, TR-FRET | 17% of 2,000 active | activation, % at 7.7 µM | AID 1053131, 2014 | shares compounds with LEDGF integ inh | TR-FRET HIV-1 integrase multimerization; in the data active means activation above about 8.9%
TR-FRET interf: TR-FRET optical interference artefacts, confirmation, artefact control for LEDGF/p75-dependent integration inhibitor project, biochemical, HIV-1 IN multimerization; 2,000 tested, under 10 active; inhibition, % at 7.7 µM; shares compounds with LEDGF integ inh; TR-FRET optical interference counterscreen;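 active means inhibition above the mean over all tested compounds plus 3 SD, which no compound reached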
IN-LEDGF confirm: inhibitors of HIV-1 IN-LEDGF/p75 DNA integration, confirmation, biochemical, TR-FRET; shares compounds with LEDGF integ inh; TR-FRET LEDGF/p75-dependent HIV-1 integration; inhibition, % at 3.7 µM; 36% of 2,000 active; AID 1053136, 2014; in the data active means inhibition above about 14%
Large screens that a line does not name were inactive (follow-up assays come after a bar, where shown). Most compounds without a hit are left out; they make up all but 1.6% or so of the library.

COC(=O)N/N=C\c1c(C)[nH]n(-c2ccccc2)c1=O	none
O=C(NN1C(=O)/C(=C/c2ccc(O)c(O)c2)SC1=S)c1ccccc1	LEDGF integ inh 30 | IN multimer act 12 | TR-FRET interf inactive | IN-LEDGF confirm 54
O=C(Cn1c(=O)sc2ccccc21)NCc1ccccn1	LEDGF integ inh 19 | IN multimer act inactive | TR-FRET interf inactive | IN-LEDGF confirm inactive
Cc1cc(C(=O)OCCCN(C)C2CN(Cc3cn(Cc4ccccc4C(F)(F)F)nn3)S(=O)(=O)C2)no1 (configuration not stated)	none
COc1ccc2c(c1)CN1CN(Cc3ccccc3)S(=O)(=O)CC21 (configuration not stated)	none
Cc1ccc(-c2nc(C3CCCN(S(=O)(=O)c4cccs4)C3)no2)cc1 (configuration not stated)	none
COC(=O)c1cc2c(c3c4cc(F)ccc4n(S(=O)(=O)c4cccc(C)c4)c13)C(=O)N(C)C2	none
O=C1OC(/C=C/c2ccc(Cl)cc2)=NC/1=C/c1ccco1	LEDGF integ inh 17 | IN multimer act inactive | TR-FRET interf inactive | IN-LEDGF confirm inactive
CCCCCCCCCSc1n[nH]c(N)n1	LEDGF integ inh 46 | IN multimer act inactive | TR-FRET interf inactive | IN-LEDGF confirm inactive
COc1cccc(/C=N\N2CCN(c3ccc(C)cc3)CC2)c1O	none
CCC(CC)NC(=O)Cc1ccc(S(=O)(=O)N2CCOCC2)s1	LEDGF integ inh 16 | IN multimer act inactive | TR-FRET interf inactive | IN-LEDGF confirm inactive
NS(=O)(=O)c1ccc(NC(=S)NCc2ccccc2Cl)cc1	none
Cc1cc(C)c(OC2(c3ccccc3)OC(=O)c3ccccc32)c(C)c1 (configuration not stated)	LEDGF integ inh 31 | IN multimer act inactive | TR-FRET interf inactive | IN-LEDGF confirm inactive
CCCn1c(CN(C)Cc2ccccc2)nc2c1c(=O)n(C)c(=O)n2C	none
Cc1ccccc1-n1c(=O)cc(N2CCN(Cc3ccccc3)CC2)[nH]c1=O	LEDGF integ inh 18 | IN multimer act inactive | TR-FRET interf inactive | IN-LEDGF confirm inactive
COc1ccc(N2CCN(C(=O)c3ccc4c(c3)[nH]c(=S)n3c5ccccc5nc43)CC2)cc1	LEDGF integ inh 15, UHRF1 MBD2 ctr 43 | IN multimer act inactive | TR-FRET interf inactive | IN-LEDGF confirm inactive
O=C(COC(=O)c1c2c(nc3ccccc13)/C(=C\c1ccco1)CC2)NC1CCCC1	LEDGF integ inh 28 | IN multimer act 34 | TR-FRET interf inactive | IN-LEDGF confirm 50
COC(=O)c1sc2nc(N)c(C#N)cc2c1N	LEDGF integ inh 34 | IN multimer act inactive | TR-FRET interf inactive | IN-LEDGF confirm inactive
CCCCc1cc(=O)oc2cc(OC3CCCCC3=O)ccc12 (configuration not stated)	LEDGF integ inh 18 | IN multimer act inactive | TR-FRET interf inactive | IN-LEDGF confirm inactive
CCC(=O)c1ccc(OCC(O)Cn2cnc3ccccc32)cc1 (configuration not stated)	LEDGF integ inh 36 | IN multimer act 11 | TR-FRET interf inactive | IN-LEDGF confirm inactive
Cc1ccc2nc3c(cc(S(=O)(=O)c4ccccc4)c(=N)n3Cc3ccco3)c(=O)n2c1	LEDGF integ inh 18 | IN multimer act inactive | TR-FRET interf inactive | IN-LEDGF confirm inactive
COc1ccccc1-c1nnc2sc(COc3ccccc3)nn12	LEDGF integ inh 28 | IN multimer act inactive | TR-FRET interf inactive | IN-LEDGF confirm inactive
COC(=O)C1=C(C)N(CC(C)C)C(=S)NC1c1ccc(-c2ccccc2)cc1 (configuration not stated)	none
COc1cc(C(=O)O)c2c(c1C)OC(=O)c1c(C)cc(O)c(C=O)c1O2	LEDGF integ inh 17 | IN multimer act inactive | TR-FRET interf inactive | IN-LEDGF confirm 38
NC(=O)c1sc2nc(-c3ccco3)ccc2c1N	LEDGF integ inh 41, UHRF1 MBD2 ctr 28 | IN multimer act 13 | TR-FRET interf inactive | IN-LEDGF confirm inactive
O=C(/C=C/c1ccc(Br)cc1)N1CCN(c2cccc(C(F)(F)F)c2)CC1	none
Cc1[nH]c(=O)[nH]c1C(=O)CCCCC(=O)O	LEDGF integ inh 73 | IN multimer act inactive | TR-FRET interf inactive | IN-LEDGF confirm 60
CCCN1CCS(=O)(=O)N(Cc2cn(Cc3ccc(Cl)cc3)nn2)C(C(=O)OC)C1 (configuration not stated)	none
N#Cc1nc(-c2cccc(Cl)c2)oc1N1CCC(C(N)=O)CC1	LEDGF integ inh 26 | IN multimer act inactive | TR-FRET interf inactive | IN-LEDGF confirm inactive
COc1ccc(C2CC(=O)C(c3ccc([N+](=O)[O-])cc3)=CN2Cc2ccccc2)cc1 (configuration not stated)	none
CCOC(=O)N1CCN(C2=C(NS(=O)(=O)c3ccc(Br)cc3)C(=O)c3ccccc3C2=O)CC1	none
COc1cc(NC(=O)c2cnn3c(C)cc(C)nc23)cc(OC)c1OC	none
Cc1cc(-c2n[nH]c(=S)n2N=Cc2cccc(Oc3ccccc3)c2)n[nH]1	none
CCCN(CC1CC1)C(=S)NC(=O)c1cc(Br)ccc1Cl	LEDGF integ inh 17 | IN multimer act inactive | TR-FRET interf inactive | IN-LEDGF confirm inactive
Clc1ccc([C@H]2OC[C@@]3(CNC4CCCCC4)CS[C@H](c4ccc(Cl)cc4)N23)cc1	none
COc1ccc(CC(=O)NCCC(C)C)cc1S(=O)(=O)N1CCOCC1	LEDGF integ inh 89 | IN multimer act inactive | TR-FRET interf inactive | IN-LEDGF confirm inactive
O=C(NCCN1CCC(Cc2ccccc2)CC1)C1CCCN(S(=O)(=O)c2ccccc2)C1 (configuration not stated)	none
CN(Cc1cn(Cc2ccccc2)nn1)S(=O)(=O)c1ccccc1Br	none
Cc1onc(-c2ccccc2)c1-c1ccnn1C(=O)NC(C)C	none
N=c1c(C(=O)NCCc2ccccc2)cc2c(=O)n3ccccc3nc2n1Cc1ccco1	LEDGF integ inh 17 | IN multimer act inactive | TR-FRET interf inactive | IN-LEDGF confirm inactive
